For test [1], the target named is T1, Metabotropic glutamate receptor 5 (Homo sapiens, UniProt P41594). The test can be described thus: Positive allosteric modulation of human mGluR5 expressed in recombinant HEK293 cells by FLIPR assay. Format: cell-based. Also on record: Activity: concentration or dose not given beside the values. In outline: (§1)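 HEK293 cells recombinantly expressing human mGluR5 were seeded at 2×10^4 cells/well on poly-D-lysine. They were incubated overnight at 37 °C in glutamate/glutamine-free medium, then loaded for 1 h at 37 °C with calcium 5 dye containing 3 U/ml glutamic pyruvic transaminase and 3 mM sodium pyruvate. Calcium flux was read by FLIPR.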

In test [2] the target is T1, Metabotropic glutamate receptor 5. The test can be described thus: Negative allosteric modulation of human mGluR5 expressed in recombinant HEK293 cells by FLIPR assay. The format is cell-based. The note with it: for inhibition: concentration not given here. The essentials: as §1

This note sets out measurements from ChEMBL document CHEMBL2150889, “Azetidinyl oxadiazoles as potent mGluR5 positive allosteric modulators” (Bioorg Med Chem Lett, 2012).

For the compound `O=C(c1ccc(F)c(F)c1)N1CC(c2nc(-c3cccc(F)c3)no2)C1`, in test [1], the Activity came out at 50%; the EC50 – broadly, the concentration at which the effect is half-maximal – stood at 3.2 µM; the Emax – broadly, the maximal effect, on the per cent scale that the assay sets – was 35%. Moreover, the IC50 (as a rule, the midpoint of a concentration-inhibition curve) in test [2] was greater than 10 µM.

In the case of `Cc1cccc(-c2noc([C@@H]3CCN3C(=O)Cc3ccc(F)cc3)n2)c1`, in test [1], the Activity was determined as 30%, the EC50 is 1.9 µM and the Emax was found to be 24%. Further, the IC50 in test [2] was greater than 10 µM.

`Cc1cccc(-c2noc(C3CN(C(=O)c4ccc(F)cc4)C3)n2)c1`: in test [1], the EC50 came to 1.4 µM and the Emax is 32%. Also, in test [2], the IC50 was greater than 10 µM and the inhibition (usually the change of the read-out against control, counted positive when it falls) turned out to be 50%.

Take `Cc1cccc(-c2noc([C@@H]3CCN3C(=O)c3ccc(F)c(F)c3)n2)c1`: in test [1], the Activity stood at 92%, the EC50 was 1.5 µM and the Emax was 51%. For the same compound, in test [2], the IC50 was greater than 10 µM.

For the compound `Cc1cccc(-c2noc(C3CN(C(=O)C4CCCCC4)C3)n2)c1`, in test [1], the Activity came out at 20%, the EC50 worked out at 0.95 µM and the Emax amounted to 45%. Moreover, in test [2], the IC50 was greater than 10 µM.

As for `O=C([C@@H]1CC2CCC1C2)N1CC(c2nc(-c3ccccc3)no2)C1` (stereo not given in full), in test [1], the EC50 came out at 0.4 µM and the Emax stood at 88%.

In the case of `Cc1cccc(-c2noc(C3CN(C(=O)C4CCC(C(F)(F)F)CC4)C3)n2)c1` (stereo not given), in test [1], the half-maximal effective concentration (EC50) was found to be 1 µM and the Emax is 36%. Moreover, in test [2], the IC50 is greater than 10 µM and the inhibition came to 3%.

Regarding `Cc1cccc(-c2noc(C3CN(C(=O)C4CCC4)C3)n2)c1`, in test [1], the EC50 is greater than 10 µM and the Emax turned out to be 3%. Further, in test [2], the IC50 was 1 µM and the inhibition stood at 77%.

Take `O=C(C1CCCCC1)N1CC(c2nc(-c3cccc(Cl)c3)no2)C1`: in test [1], the Activity was determined as 35%, the EC50 was 0.52 µM and the Emax worked out at 43%. Besides, the IC50 in test [2] is greater than 10 µM.

Turning to `O=C(Cc1cccc(F)c1)N1CC[C@H]1c1nc(-c2cccc(F)c2)no1`, in test [1], the Activity came out at 75%, the EC50 worked out at 2.4 µM and the Emax was determined as 52%. The IC50 in test [2] is greater than 10 µM.

Consider `Cc1cccc(-c2noc([C@@H]3CCN3C(=O)c3ccc(C#N)cc3)n2)c1`, for which, in test [1], the EC50 is greater than 10 µM and the Emax was 88%. In addition, in test [2], the IC50 was determined as 1.4 µM and the inhibition amounted to 72%.

Consider `O=C(c1cccc(F)c1)N1CC(c2nc(-c3cccc(Cl)c3)no2)C1`, for which, in test [1], the EC50 was greater than 10 µM and the Emax is -12%. In test [2], the IC50 was 0.78 µM and the inhibition was determined as 87%.

Regarding `O=C(C1CCC(C(F)(F)F)CC1)N1CC(c2nc(-c3cccc(Cl)c3)no2)C1` (stereo not given), in test [1], the Activity is 5%, the EC50 turned out to be 1 µM and the Emax stood at 40%. In addition, the IC50 in test [2] is greater than 10 µM.

Take `O=C(c1ccccc1F)N1CC[C@H]1c1nc(-c2cccc(F)c2)no1`: in test [1], the EC50 was greater than 10 µM and the Emax is 57%. Moreover, in test [2], the IC50 turned out to be 0.92 µM and the inhibition is 68%.

Turning to `Cc1cccc(-c2noc(C3CN(C(=O)C4CCC(C)CC4)C3)n2)c1` (stereo not given), in test [1], the Activity worked out at 49%, the EC50 stood at 0.97 µM and the Emax was 68%. In test [2], the IC50 was greater than 10 µM.

With `Cc1cccc(-c2noc(C3CN(C(=O)C4CCOC4)C3)n2)c1` (stereo not given), in test [1], the EC50 was greater than 10 µM and the Emax is -7%. Besides, in test [2], the IC50 came out at 1.3 µM and the inhibition stood at 80%.

Take `O=C([C@@H]1CC2CCC1C2)N1CC(c2nc(-c3cccc(Cl)c3)no2)C1` (stereo not given in full): in test [1], the EC50 was found to be 0.098 µM and the Emax stood at 66%.

For `O=C([C@H]1CC2CCC1C2)N1CC(c2nc(-c3cccc(Cl)c3)no2)C1` (stereo not given in full), in test [1], the EC50 is 0.074 µM and the Emax amounted to 120%.

For the compound `O=C([C@H]1CC2CCC1C2)N1CC(c2nc(-c3ccccc3)no2)C1` (stereo not given in full), in test [1], the EC50 came out at 0.12 µM and the Emax was found to be 160%.

For the compound `O=C([C@@H]1CC2CCC1C2)N1CC(c2nc(-c3cccc(F)c3)no2)C1` (stereo not given in full), in test [1], the EC50 is 0.1 µM and the Emax was 110%.
